A short description of experiment [1]: Inhibitory activity against recombinant Glutamate Racemase from Streptococcus pneumoniae expressed in Escherichia coli. In short, it runs like this:
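Enzyme purified by Ni(II) IMAC, imidazole gradient, from E. coli paste overexpressing the S. pneumoniae racemase; dialysed into Tris-HCl pH 7.8 with β-mercaptoethanol. Enzyme (6 µg mL-1) with 10 mM L-glutamate, inhibitor added before enzyme, 15 min at room temperature. Quenched with Marfey's reagent; derivatised 60 min at 40 °C. D/L-Glu separated by C18 HPLC, A340. Conversion from D/(D+L) peak areas over decreasing inhibitor concentrations gives IC50.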

The subject of experiment [2] is Streptococcus pneumoniae. Briefly: In vitro whole cell growth inhibition against PN-R6 strain of Streptococcus pneumoniae. It is filed as functional. In short, it runs like this: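 NCCLS microtiter broth dilution. Compounds in DMSO, 2-fold serial dilutions from 250 to 0.25 µg/mL in Mueller–Hinton II broth plus 5% lysed horse blood. Inoculum 5 × 10^5 CFU/mL; final DMSO 2.5%. Incubated overnight at 35 °C. MIC is the lowest concentration visibly inhibiting growth.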

Experiment [3] concerns Streptococcus pneumoniae. As to the kind of experiment: Antibacterial activity against Streptococcus pneumoniae R6 strain. It is filed as functional.
For the next experiment, the system named is Moraxella catarrhalis. As to the kind of experiment: Antibacterial activity against Moraxella catarrhalis BC-1 strain. It is filed as functional.
In experiment [4] the test system is Streptococcus pneumoniae. Briefly: Antibacterial activity against Streptococcus pneumoniae Park1 strain. It is filed as functional.
A further experiment relates to Staphylococcus aureus. As to the kind of experiment: Antibacterial activity against Staphylococcus aureus 027 strain. It is filed as functional.

The term IC50 denotes the midpoint of a concentration-inhibition curve. As usually defined, the MIC is the lowest concentration that inhibits growth of the organism.

Values after ≈ are worked out from the molar mass of the structure shown.

Take `N[C@H](C[C@H](Cc1cccc(-c2cc3ccccc3s2)c1)C(=O)O)C(=O)O`: the IC50 in experiment [1] was 0.3 µg/mL. This compound also yielded an MIC in the experiment on Streptococcus pneumoniae [2] of 0.5 µg/mL (≈ 1.35 µM).
In the same order, the values of `N[C@H](C[C@H](Cc1cccc(Cl)c1)C(=O)O)C(=O)O` are 3.4 µg/mL and 1 µg/mL (≈ 3.68 µM).
In the case of `N[C@H](C[C@H](Cc1csc2ccccc12)C(=O)O)C(=O)O`, in experiment [1], the IC50 was found to be 1.7 µg/mL. The same compound registered an MIC in the experiment with Streptococcus pneumoniae [2] of 7.8 µg/mL (≈ 26.6 µM).
In the same order, the values of `N[C@H](C[C@H](Cc1ccccc1)C(=O)O)C(=O)O` are 0.3 µg/mL and 0.5 µg/mL (≈ 2.11 µM).
In the same order, the values of `N[C@H](C[C@H](Cc1ccc(C(F)(F)F)cc1)C(=O)O)C(=O)O` are 0.8 µg/mL and 7.8 µg/mL (≈ 25.6 µM).
Consider `N[C@H](C[C@H](Cc1cccc([N+](=O)[O-])c1)C(=O)O)C(=O)O`, for which the IC50 in experiment [1] worked out at 5.2 µg/mL. Further, it took 2 µg/mL (≈ 7.09 µM) to inhibit growth against Streptococcus pneumoniae [2] (MIC).
In the same order, the values of `N[C@H](C[C@H](CC#Cc1ccccc1)C(=O)O)C(=O)O` are 0.37 µg/mL and 2 µg/mL (≈ 7.65 µM).
In the same order, the values of `N[C@H](C[C@H](CCCc1ccccc1)C(=O)O)C(=O)O` are 0.5 µg/mL and 3.9 µg/mL (≈ 14.7 µM).
As for `N[C@H](C[C@H](Cc1cccc(Br)c1)C(=O)O)C(=O)O`, in experiment [1], the IC50 was 0.13 µg/mL. This compound also gave an MIC against Streptococcus pneumoniae [2] of 0.5 µg/mL (≈ 1.58 µM).
In the same order, the values of `COc1cccc(C[C@@H](C[C@@H](N)C(=O)O)C(=O)O)c1` are 0.2 µg/mL and 0.5 µg/mL (≈ 1.87 µM).
In the same order, the values of `N[C@H](C[C@H](CCCC1CCCCC1)C(=O)O)C(=O)O` are 0.6 µg/mL and 2 µg/mL (≈ 7.37 µM).
In the same order, the values of `N[C@H](C[C@H](Oc1ccc(-c2ccccc2)cc1)C(=O)O)C(=O)O` are 8.2 µg/mL and 31.3 µg/mL (≈ 99.3 µM).
With `N[C@H](C[C@H](Cc1ccc(NS(=O)(=O)c2ccccc2)cc1)C(=O)O)C(=O)O`, in experiment [1], the IC50 was 10.2 µg/mL. Moreover, the MIC in the experiment with Streptococcus pneumoniae [2] is more than 250 µg/mL.
In the same order, the values of `COc1ccc(C[C@@H](C[C@@H](N)C(=O)O)C(=O)O)cc1` are 0.1 µg/mL and 0.5 µg/mL (≈ 1.87 µM).
Consider `N[C@H](C[C@H](Cc1ccc2ccccc2c1)C(=O)O)C(=O)O`, for which the IC50 in experiment [1] was 0.1 µg/mL. Moreover, the MIC in the experiment with Streptococcus pneumoniae [2] is 0.25 µg/mL (≈ 0.87 µM); against Streptococcus pneumoniae [3], 0.25 µg/mL (≈ 0.87 µM); in the experiment with Moraxella catarrhalis it was 62.5 µg/mL (≈ 218 µM); in the experiment on Streptococcus pneumoniae [4], 3.9 µg/mL (≈ 13.6 µM); against Staphylococcus aureus, more than 250 µg/mL.
For the compound `N[C@H](C[C@H](Cc1cccs1)C(=O)O)C(=O)O`, the IC50 in experiment [1] came out at 0.1 µg/mL. The same compound showed an MIC against Streptococcus pneumoniae [2] of 1 µg/mL (≈ 4.11 µM).
`N[C@H](C[C@H](CNC(=O)c1ccccc1)C(=O)O)C(=O)O`: the IC50 in experiment [1] was found to be 9.4 µg/mL. This compound showed an MIC in the experiment with Streptococcus pneumoniae [2] of 62.5 µg/mL (≈ 223 µM).
In the same order, the values of `N[C@H](C[C@H](Cc1cc(C(F)(F)F)cc(C(F)(F)F)c1)C(=O)O)C(=O)O` are more than 100 µg/mL and more than 250 µg/mL.
With `C#CC[C@@H](C[C@@H](N)C(=O)O)C(=O)O`, the IC50 in experiment [1] worked out at 5.5 µg/mL. For the same compound, 31.3 µg/mL (≈ 169 µM) was the least that counted as inhibitory against Streptococcus pneumoniae [2] (MIC).
In the same order, the values of `N[C@H](C[C@H](Cc1ccc(NC(=O)Nc2ccccc2)cc1)C(=O)O)C(=O)O` are 0.49 µg/mL and 15.6 µg/mL (≈ 42 µM).
Turning to `N[C@H](C[C@H](Cc1ccc([N+](=O)[O-])cc1)C(=O)O)C(=O)O`, the IC50 in experiment [1] was found to be 5.2 µg/mL. The compound further showed an MIC against Streptococcus pneumoniae [2] of 2 µg/mL (≈ 7.09 µM).
For the compound `N[C@H](C[C@H](Cc1cc2ccccc2[nH]1)C(=O)O)C(=O)O`, in experiment [1], the IC50 amounted to 9.8 µg/mL. This compound returned an MIC in the experiment with Streptococcus pneumoniae [2] of 62.5 µg/mL (≈ 226 µM).
In the same order, the values of `CC(C)(C)c1ccc(C[C@@H](C[C@@H](N)C(=O)O)C(=O)O)cc1` are 0.6 µg/mL and 1 µg/mL (≈ 3.41 µM).
In the same order, the values of `N[C@H](C[C@H](Cc1ccc(-c2cc3ccccc3s2)cc1)C(=O)O)C(=O)O` are 0.65 µg/mL and 3.9 µg/mL (≈ 10.6 µM).
In the same order, the values of `N[C@H](C[C@H](C/C=C/C=C/c1ccccc1)C(=O)O)C(=O)O` are 9.1 µg/mL and 3.9 µg/mL (≈ 13.5 µM).
For `N[C@H](C[C@H](Cc1cccc2ccccc12)C(=O)O)C(=O)O`, the IC50 in experiment [1] was 5.6 µg/mL. The compound also came in with an MIC with Streptococcus pneumoniae [2] of 3.9 µg/mL (≈ 13.6 µM).
In the same order, the values of `N[C@H](C[C@H](Cc1ccccc1Br)C(=O)O)C(=O)O` are 6.3 µg/mL and 31.3 µg/mL (≈ 99 µM).
In the same order, the values of `N[C@H](C[C@H](Cc1ccccc1Cl)C(=O)O)C(=O)O` are 7.1 µg/mL and 3.9 µg/mL (≈ 14.4 µM).
In the same order, the values of `N[C@H](C[C@H](C/C=C/c1ccc2ccccc2c1)C(=O)O)C(=O)O` are 0.5 µg/mL and 0.5 µg/mL (≈ 1.6 µM).
For `N[C@H](C[C@H](Cc1sc2ccccc2c1Cl)C(=O)O)C(=O)O`, in experiment [1], the IC50 is 0.01 µg/mL. This compound also yielded an MIC in the experiment with Streptococcus pneumoniae [2] of 0.5 µg/mL (≈ 1.53 µM).
As for `N[C@H](C[C@H](Cc1cc2ccccc2o1)C(=O)O)C(=O)O`, in experiment [1], the IC50 came out at 0.1 µg/mL. The MIC in the experiment on Streptococcus pneumoniae [2] was 0.24 µg/mL (≈ 0.866 µM).
As for `N[C@H](C[C@H](Cc1cc2ccccc2s1)C(=O)O)C(=O)O`, in experiment [1], the concentration for half-maximal inhibition (IC50) was 0.036 µg/mL. Moreover, the MIC was 0.24 µg/mL (≈ 0.818 µM) with Streptococcus pneumoniae [2]; 0.24 µg/mL (≈ 0.818 µM) in the experiment on Streptococcus pneumoniae [3]; more than 250 µg/mL against Moraxella catarrhalis; 0.24 µg/mL (≈ 0.818 µM) against Streptococcus pneumoniae [4]; more than 250 µg/mL with Staphylococcus aureus.
For the compound `N[C@H](C[C@H](Cc1ccc(-c2ccc3ccccc3c2)cc1)C(=O)O)C(=O)O`, the IC50 in experiment [1] is 0.42 µg/mL. The compound also yielded an MIC against Streptococcus pneumoniae [2] of 7.8 µg/mL (≈ 21.5 µM).
In the same order, the values of `N[C@H](C[C@H](Cc1cc(Cl)cc(Cl)c1)C(=O)O)C(=O)O` are 3 µg/mL and 3.9 µg/mL (≈ 12.7 µM).
Consider `N[C@H](C[C@H](Oc1ccc(Oc2ccccc2)cc1)C(=O)O)C(=O)O`, for which the half-inhibitory concentration (IC50) in experiment [1] was 46.3 µg/mL. In the experiment with Streptococcus pneumoniae [2], this compound gave an MIC of 125 µg/mL (≈ 377 µM).
In the same order, the values of `COc1cc(C[C@@H](C[C@@H](N)C(=O)O)C(=O)O)cc(OC)c1OC` are 81 µg/mL and more than 250 µg/mL.
Turning to `N[C@H](C[C@H](Cc1ccccc1-c1ccccc1)C(=O)O)C(=O)O`, the IC50 in experiment [1] is more than 100 µg/mL. The MIC in the experiment with Streptococcus pneumoniae [2] is more than 250 µg/mL.
In the same order, the values of `N[C@H](C[C@H](Cc1cccc(-c2ccccc2)c1)C(=O)O)C(=O)O` are 0.7 µg/mL and 0.5 µg/mL (≈ 1.6 µM).
Consider `N[C@H](C[C@H](C/C=C/c1ccccc1)C(=O)O)C(=O)O`, for which the IC50 in experiment [1] worked out at 0.1 µg/mL. Also, in the experiment with Streptococcus pneumoniae [2], the MIC is 0.4 µg/mL (≈ 1.52 µM).
In the same order, the values of `N[C@H](C[C@H](Oc1ccccc1)C(=O)O)C(=O)O` are 26.5 µg/mL and 62.5 µg/mL (≈ 261 µM).
In the same order, the values of `N[C@H](C[C@H](Cc1ccc(Cl)cc1)C(=O)O)C(=O)O` are 0.3 µg/mL and 0.5 µg/mL (≈ 1.84 µM).
In the same order, the values of `N[C@H](C[C@H](Cc1cccc(-c2ccco2)c1)C(=O)O)C(=O)O` are 0.5 µg/mL and 0.24 µg/mL (≈ 0.791 µM).
Regarding `N[C@H](C[C@H](Cc1nc2ccccc2s1)C(=O)O)C(=O)O`, the IC50 in experiment [1] worked out at 0.38 µg/mL. Moreover, 0.24 µg/mL (≈ 0.815 µM) was the least that counted as inhibitory against Streptococcus pneumoniae [2] (MIC).
In the same order, the values of `N[C@H](C[C@H](Cc1ccc(-c2ccsc2)cc1)C(=O)O)C(=O)O` are 0.32 µg/mL and 0.24 µg/mL (≈ 0.751 µM).
In the same order, the values of `N[C@H](C[C@H](Cc1ccc(-c2ccccc2)cc1)C(=O)O)C(=O)O` are 0.078 µg/mL and 1 µg/mL (≈ 3.19 µM).
In the same order, the values of `N[C@H](C[C@H](Cc1cccc(C(F)(F)F)c1)C(=O)O)C(=O)O` are 0.8 µg/mL and 0.5 µg/mL (≈ 1.64 µM).
